PAFAH1B2 FP inh = PAFAH1B2 (human) inhibition; inhibition, % at 3.39 µM; recombinant PAFAH1B2, FP-rhodamine activity probe, fluorescence polarization; P68402; actives 1.2% (n = 340,000); AID 492953;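 active = inhibition above the mean of all tested compounds plus 3 SD, cut at about 24% in these data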;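 note: 0% = enzyme with DMSO and 100% = wells lacking PAFAH1B2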
Target sequence (P68402 whole entry, looked up): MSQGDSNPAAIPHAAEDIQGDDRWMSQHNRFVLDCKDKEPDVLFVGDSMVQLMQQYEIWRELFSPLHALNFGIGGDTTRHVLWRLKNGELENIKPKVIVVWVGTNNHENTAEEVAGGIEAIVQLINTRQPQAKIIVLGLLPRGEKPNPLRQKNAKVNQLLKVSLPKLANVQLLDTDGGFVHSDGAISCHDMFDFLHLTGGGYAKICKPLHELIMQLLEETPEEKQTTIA
PAFAH2 inh = PAFAH2 (human) inhibition; Q99487; recombinant PAFAH2, FP-rhodamine activity probe, fluorescence polarization; inhibition, % at 3.39 µM; actives 0.99% (n = 340,000);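 active = inhibition above the mean over all tested compounds plus 3 SD, cut at about 30% in these data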;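 note: inhibitors block probe labeling of enzyme so polarization drops; 0% = enzyme with DMSO and 100% = wells lacking PAFAH2 protein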
PAFAH1B3 FP inh = inhibitors of human PAFAH1B3; Q15102; recombinant PAFAH1B3, FP-rhodamine probe, fluorescence polarization; inhibition, % at 3.39 µM; actives 0.28% (n = 340,000); AID 492972;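 active = inhibition above the screen-wide average of all tested compounds plus 3 SD, cut at about 25% in these data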;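 note: 0% = enzyme with DMSO only and 100% = wells lacking PAFAH1B3 protein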
Target sequence (Q15102 whole entry, looked up): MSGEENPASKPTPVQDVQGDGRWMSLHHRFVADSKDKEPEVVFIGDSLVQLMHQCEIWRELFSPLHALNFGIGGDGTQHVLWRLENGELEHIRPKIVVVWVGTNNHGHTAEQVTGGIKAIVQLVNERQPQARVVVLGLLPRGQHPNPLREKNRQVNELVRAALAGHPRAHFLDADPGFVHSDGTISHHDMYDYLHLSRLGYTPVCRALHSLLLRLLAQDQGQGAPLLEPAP
RBBP9 inhibitor = blocks human serine hydrolase RBBP9 | O75884 | recombinant RBBP9, FP-Rh probe fluorescence polarization | inhibition, % at 7.94 µM | actives 0.2% (n = 220,000);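 active = inhibition above the campaign mean of all tested compounds plus 3 SD, cut at about 14% in these data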;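 note: plate controls were DMSO wells with RBBP9 for no effect and wells lacking RBBP9 protein for full effect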
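Test system – recombinant human RBBP9 · Input – RBBP9 2.5 µM in dispensing solution, pre-mixing · Medium – Tris buffer pH 8.0, NaCl, Pluronic · Schedule – preincubation 30 min plus labeling 45 min at 25 °C · Measured by – fluorescence polarization · Measure – % inhibition · Controls – DMSO and no-protein wells · Replicates – one well per compound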
pPAFAH inh = inhibitors of human plasma PAF acetylhydrolase (pPAFAH). actives 1.5% (n = 330,000). AID 463082. Q13093. inhibition, % at 3.39 µM. recombinant pPAFAH, FP-rhodamine probe fluorescence polarization;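 active = inhibition above the mean inhibition across the screen plus 3 SD, cut at about 25% in these data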;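 note: inhibitors block binding of the rhodamine activity-based probe so polarization drops; 0% = enzyme with DMSO and 100% = wells lacking pPAFAH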
Numbers without * were called inactive; . = not tested or not shown. A selection: hits, their analogues and other compounds. The true share with any hit is near 2.7%.

SMILES	PAFAH1B2 FP inh	PAFAH2 inh	PAFAH1B3 FP inh	RBBP9 inhibitor	pPAFAH inh
Cc1nc2c(C(=O)NCc3ccccc3Cl)c[nH]n2c(=O)c1Cl	-3	29	1	-3	32*
CCN(CC)S(=O)(=O)c1cccc(C(=O)OCC(=O)NCc2ccccc2OC)c1	5	20	4	.	32*
Cc1nc2ccc(S(=O)(=O)Nc3ccccc3C)cc2s1	2	0	-8	0	33*
O=C1N/C(=N/O)S/C1=C/c1cccc([N+](=O)[O-])c1	5	10	5	-6	1
CN(C(=O)C=Cc1ccco1)c1ccccc1	6	2	12	.	.
C=CCn1c(-c2cccn(Cc3ccc(Cl)cc3Cl)c2=O)n[nH]c1=S	29*	2	5	0	-6
COc1cccc(NC(=O)C2COc3ccccc3O2)c1 (stereo unspecified)	-2	0	2	.	4
CC1CCc2[nH]c3ccc(C(=O)N(C)CC(=O)Nc4ccc(F)cc4)cc3c2C1 (stereo unspecified)	39*	49*	7	.	10
COCCCNC(=O)C(=O)NC1CCCCC1C (stereo unspecified)	4	6	13	-1	26*
O=C(COC(=O)c1cc(-c2ccco2)nc2ccccc12)NCc1ccccc1	-3	4	1	-5	34*
O=C1/C(=C/c2ccc(Br)cc2)Oc2cc(O)ccc21	17	25	10	.	21
Cc1cc(C)c(C#N)c(SCC(=O)Nc2c(C)n(C)n(-c3ccccc3)c2=O)n1	10	1	14	.	-1
O=S(=O)(Nc1ncnc2sc3c(c12)CCC3)c1cc(F)ccc1F	3	0	6	-1	30*
O=C(CSc1ccc2ccccc2c1)NCCc1ccc(O)c(O)c1	11	4	6	1	27*
O=C(c1ccc(CS(=O)Cc2ccc(Cl)cc2)o1)N1CCN(c2ccc(F)cc2)CC1 (stereo unspecified)	11	1	3	.	30*
N#CCCN(C(=O)CSc1nnc(-c2ccncc2)n1C1CC1)c1ccccc1	0	2	0	.	2
O=C(NNc1c2ccccc2nc2ccccc12)c1ccc(O)cc1O	6	-4	13	-1	20
COc1cc(N)c(C(=O)c2nccc3cc(OC)c(OC)cc23)cc1OC	8	1	-2	.	-1
N#CCC(=O)c1sccc1-n1cccc1	11	3	6	5	34*
COc1cc(CNCCc2ccc(S(N)(=O)=O)cc2)ccc1OCc1ccc(Cl)cc1	12	-1	8	-7	3
CN1C(=O)/C(=C/c2ccc(OCc3ccccc3F)cc2)N(C)C1=S	3	1	-1	.	1
COc1cccc2c(=O)c3cccc(N)c3[nH]c12	0	10	11	2	31*
Cc1ccc(Cc2cnc(N3C(=N)SC(C)C3=O)s2)cc1 (stereo unspecified)	75*	13	-6	-4	25*
O=C(COc1ccccc1)Nc1nnc(S(=O)(=O)Nc2ccccc2)s1	7	11	2	.	27*
CCCCCCN(C(=O)CCCCCN1C(=O)NC(c2ccc(-c3ccccc3)cc2)C(C(=O)OCc2ccccc2)=C1C)C(C)C(=O)NCCCC (stereo unspecified)	.	.	.	1	28*
SMILES	PAFAH1B2 FP inh	PAFAH2 inh	PAFAH1B3 FP inh	RBBP9 inhibitor	pPAFAH inh
N#Cc1ccccc1NC(=O)CSc1nnc(-c2ccc(F)cc2)n1-c1ccccc1	26*	-4	0	-2	.
O=C(NCc1ccco1)/C(=C/c1ccc(Cl)cc1)NC(=O)c1ccco1	3	-4	0	.	1
O=C(c1ccc(Oc2ccccc2)cc1)c1nc2c(n1O)CCCC2	6	3	0	-3	31*
COC(=O)[C@@H](Cc1c[nH]c2ccccc12)NCc1ccc(B(O)O)cc1	1	-3	9	.	.
COc1cc(C)ccc1OCC(=O)OCC(=O)NCC1CCCCC1	4	-2	10	.	5
Cn1c(COc2ccccc2)nnc1SCC(=O)Nc1ccc(N2CCOCC2)cc1	-2	0	10	.	1
Nc1nc(-c2cc(-c3ccccc3)no2)cs1	0	8	1	.	4
COc1ccc(C2c3ccc(O)cc3Oc3ncn(Cc4ccccc4)c(=N)c32)cc1OC (stereo unspecified)	32*	46*	32*	-4	-4
O=C(O/N=C1/CCSc2ccccc21)c1ccc(F)cc1	24*	47*	10	-2	10
CCOc1ccc([C@@H]2CC=C(C(=O)O)[C@H](c3cccc(Cl)c3)N2S(=O)(=O)c2ccc(C)cc2)cc1	19	3	3	.	6
O=C1c2ccccc2[C@@H]2C[C@@H](O)[C@H](Nc3ccccc3-c3ccccc3)CCN12	6	-1	2	.	4
Cc1ccccc1-c1nc2sc(-c3ccccc3)cc2c(=O)o1	0	66*	-3	-4	10
CC(C)OC(=O)NC(c1ccccc1)C(Cl)(Cl)Cl (stereo unspecified)	24*	13	2	-5	3
Cc1ccc(NC(=S)Nc2nc(CC(=O)Nc3ccccc3)cs2)cc1	0	-17	-14	-17	-6
O=C(Oc1ccc(OC(=O)c2ccco2)c(S(=O)(=O)c2ccc(Br)cc2)c1)c1ccco1	45*	10	12	-4	1
O=C(c1cncs1)N1CCCC(CNS(=O)(=O)c2cccs2)C1 (stereo unspecified)	-1	0	0	-4	1
CN1C(=O)/C(=C\c2ccccc2OCc2ccccc2)SC1=S	8	-2	-3	.	2
O=C(COc1ccccc1)N1CCN(S(=O)(=O)c2ccc(Cl)cc2)CC1	31*	1	-3	-4	5
O=C(CSc1ccc(Cl)cc1)N/N=C/c1ccc([N+](=O)[O-])o1	29*	3	6	.	14
Cc1c(NC(=O)COC(=O)COc2ccc(Nc3ccccc3)cc2)c(=O)n(-c2ccccc2)n1C	-2	4	-2	-3	25*
Cc1ccc(CN2[C@@H](CC3CCCCC3)COCCS2(=O)=O)cc1	31*	-2	5	.	2
Cc1cccc(N/N=C(\C#N)S(=O)(=O)C(C)(C)C)c1	7	-2	3	5	12
COc1ccc(NC(=O)O/N=C/c2ccc(Br)cc2)cc1	46*	10	7	.	11
O=c1c2cc(NC(=S)N3CCCCC3)ccc2nc2n1CCCCC2	4	5	3	-1	7
Nc1nc(-c2ccc(F)cc2)cs1	55*	-11	-2	3	-2
COc1ccc(C(=O)NC(C)c2ccc(-n3ccnc3)cc2)c(OC)c1 (stereo unspecified)	9	-1	12	.	5
Cc1ccc(C(=O)OCC(=O)N2CCC(C)CC2)cc1S(=O)(=O)N1CCCCC1	5	21	11	.	8
